CSN deneddyl inh: inhibitors of human CSN-mediated cullin deneddylation. Purified CSN, SCF-Nedd8-OG deneddylation, fluorescence polarization. Q92905. hit rate 0.38% among 360,000. inhibition, % at 12.5 µM. AID 651999;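 active means pattern-corrected inhibition above about 35%, with an unprinted fluorescence ratio check between 0.5 and 1.5, limit read from the data, passing the limit was not always enough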
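Assay system: HEK293T-derived human Csn5 enzyme; quantity: 0.24 nM enzyme; medium: Tris/NaCl/DTT buffer, pH 7.5; also added: substrate SCFSkp2-Nedd8OG, 10 nM; doses: 12.5 µM compound; schedule: 90 min reaction at room temperature; signal: FP; read-out: % inhibition of substrate cleavage by Csn5; benchmarks: substrate-only high control, full reaction low control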
SENP1 inh: SENP1 (human) catalytic domain inhibition; recombinant SENP1 catalytic domain, CyPet-SUMO1-YPet FRET cleavage; inhibition, % at 10 µM; hit rate 0.21% among 360,000; AID 624204;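 active means inhibition at least 30% at 10 µM, raw YFP signal under a set limit, fluorescence ratio 0.5 to 1.5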
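Assay system – human recombinant His6-tagged SENP1 catalytic domain enzyme · Input – SENP1 enzyme, 20 pM final · Buffer or medium – Tris pH 8 buffer plus EDTA, NaCl, BME, BSA, NP40, catalase · Schedule – 50 min reaction at room temperature · Technique – FRET read of cyan and yellow fluorescence · Control set – no-enzyme wells low, DMSO-plus-enzyme wells high control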
Rpn11 inh: inhibitors of human proteasome Rpn11; human 26S proteasome, Ub4-pepOG fluorescence polarization; 20S core pre-blocked with epoxomicin; O00487; inhibition, % at 20 µM; hit rate 0.59% among 360,000;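 active means inhibition at 20 µM, scaled to each plate's controls, above about 33%, limit read from the data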
TPT1 inh: blocks Candida albicans tRNA 2'-phosphotransferase; hit rate 0.81% among 300,000; recombinant caTPT1, FP RNA substrate dephosphorylation; AID 1962; inhibition, % at 5 µM;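 active means inhibition above the mean of all tested compounds plus 3 SD, set per screening campaign, cut at about 24% in these data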
HNF4A DNA FP: change in binding of human HNF4 alpha to DNA; AID 1224865; HNF4a-FITC DNA binding, fluorescence polarization, 1 h; activity change, % at 10 µM; P41235; hit rate 0.3% among 360,000; in the data active means activity change above about 30%, passing the limit was not always enough
Rpn11 inh conf: Rpn11 inhibition confirmation, single concentration; shares compounds with Rpn11 inh; purified human 26S proteasome, Ub4-pepOG fluorescence polarization; proteasome pretreated with epoxomicin; hit rate 29% among 1,900; inhibition, % at 20 µM
MMP-2 inh: blocks human MMP-2, flagging nonselective RPN11 hits | shares compounds with Rpn11 inh | recombinant MMP-2, FRET peptide cleavage fluorescence | inhibition, % at 20 µM | hit rate 4% among 1,900 | AID 602330;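 further: human MMP-2 activated beforehand with APMA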
Thrombin inh: thrombin (bovine) inhibition counter-screen | shares compounds with Rpn11 inh | bovine thrombin cleavage of Ub4-pepOG, fluorescence polarization | inhibition, % at 20 µM | hit rate 13% among 1,900 | AID 602333;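 active means mean inhibition at least 40% at 20 µM, or signal 3 deviations below plate average, so some actives read negative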
Target sequence (P00735 whole entry, looked up): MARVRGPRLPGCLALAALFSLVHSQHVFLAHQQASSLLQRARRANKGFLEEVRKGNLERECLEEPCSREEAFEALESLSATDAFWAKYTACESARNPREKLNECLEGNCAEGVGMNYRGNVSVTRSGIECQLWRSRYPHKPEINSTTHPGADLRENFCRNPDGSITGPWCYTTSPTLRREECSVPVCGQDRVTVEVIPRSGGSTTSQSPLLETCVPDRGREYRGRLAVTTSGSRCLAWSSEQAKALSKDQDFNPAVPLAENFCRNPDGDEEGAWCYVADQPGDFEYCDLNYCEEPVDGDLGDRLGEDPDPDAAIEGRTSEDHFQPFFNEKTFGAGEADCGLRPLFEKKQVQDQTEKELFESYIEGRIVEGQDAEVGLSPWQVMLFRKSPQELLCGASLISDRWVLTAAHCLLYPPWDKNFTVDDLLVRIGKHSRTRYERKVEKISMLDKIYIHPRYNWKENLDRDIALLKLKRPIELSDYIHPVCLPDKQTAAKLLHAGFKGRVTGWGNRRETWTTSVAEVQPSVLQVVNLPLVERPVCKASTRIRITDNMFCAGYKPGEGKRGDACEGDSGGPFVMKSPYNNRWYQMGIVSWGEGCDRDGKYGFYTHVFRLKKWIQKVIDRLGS
SENP1 inh conf: SENP1 (human) inhibition, single concentration confirmation | shares compounds with SENP1 inh | recombinant SENP1, CyPet-SUMO1-YPet FRET cleavage | inhibition, % at 10 µM | hit rate 34% among 520; in the data active means inhibition mostly above about 35%, no sharp cut-off; inactive means mostly below about 32%
SENP1 kinetic: SENP1 (human) inhibition, kinetic confirmation; shares compounds with SENP1 inh; recombinant SENP1, CyPet-SUMO1-YPet FRET kinetic cleavage; inhibition, % at 10 µM; hit rate 26% among 520; AID 651690; in the data active means inhibition mostly above about 32%, no sharp cut-off; inactive means mostly below about 29%
Each line names hits and unclear results; the compound was inactive in the other large screens (follow-up assays come after a bar, where shown). Most compounds without a hit are left out; they make up all but 1.6% or so of the library. Unless noted, no stated cut-off is given here; in the data, active means inhibition above about 40%; inactive means the rest.

COc1ccc(/C=C2/SC(=S)N(CC(=O)O)C2=O)cc1OCc1ccc(Cl)cc1	none
COc1ccc(N2CCN(C(=O)c3ccc4c(c3)NC(=O)C(CSCc3ccccc3F)N4)CC2)cc1 (centres undefined)	SENP1 inh 33, Rpn11 inh 47 (no result: TPT1 inh) | Rpn11 inh conf inactive | MMP-2 inh inactive | Thrombin inh inactive | SENP1 inh conf inactive | SENP1 kinetic inactive
Cc1ccc2oc(=O)c(/C=C(\O)C(C)(C)C)nc2c1	none
NC(=O)C[n+]1cccc(C(=O)Nc2ccccc2)c1	none
COc1ccc(/C=C/C(=O)Nc2ccc(OC)cc2[N+](=O)[O-])cc1	SENP1 inh 64, Rpn11 inh 44 | Rpn11 inh conf inactive | MMP-2 inh inactive | Thrombin inh inactive | SENP1 inh conf inactive | SENP1 kinetic inactive
CCN(c1ccc(C)cc1)S(=O)(=O)c1nnc(NC(=O)c2ccco2)s1	none
Cc1ccc(N(Cc2ccccc2)C(=O)c2cc(S(=O)(=O)N3CCOCC3)ccc2F)cc1	Rpn11 inh 46 (no result: TPT1 inh) | Rpn11 inh conf inactive | MMP-2 inh inactive | Thrombin inh inactive
CC(=O)c1cccc(NS(=O)(=O)N(C)C)c1	Rpn11 inh 128, HNF4A DNA FP 50 | Rpn11 inh conf inactive | MMP-2 inh inactive | Thrombin inh inactive
Cc1cc(C)c2c(N)c(C(=O)N/N=C/c3cccs3)sc2n1	Rpn11 inh 95 | Rpn11 inh conf 58 | MMP-2 inh inactive | Thrombin inh 41
COc1ccc(CC(=O)Nc2ccc(-c3noc(-c4ccc(Cl)cc4)n3)cc2)cc1	Rpn11 inh 98 | Rpn11 inh conf inactive | MMP-2 inh inactive | Thrombin inh inactive
Cn1c(=O)oc2cc(S(=O)(=O)Nc3cccc4c3CCCC4)ccc21	SENP1 inh 32.6, Rpn11 inh 41.9 | Rpn11 inh conf inactive | MMP-2 inh inactive | Thrombin inh inactive | SENP1 inh conf inactive | SENP1 kinetic inactive
COc1ccc(-n2nc3c(N4CCC(C(=O)NCc5ccccc5C)CC4)nnc(C)c3c2C)cc1	CSN deneddyl inh 117, Rpn11 inh 74 | Rpn11 inh conf inactive | MMP-2 inh inactive | Thrombin inh inactive
CN1/C(=C\C(=O)c2cccnc2)C(C)(C)c2ccccc21	none
O=C(Cc1cccc(F)c1)N1CCOCC1	none (no result: TPT1 inh)
Cc1ccc(NC(=O)COC(=O)c2ccc(CN3CCCC3=O)cc2)c(Cl)c1	none (no result: TPT1 inh)
O=C(Nc1cc(C(F)(F)F)ccc1N1CCOCC1)C1CCCO1 (centres undefined)	none (no result: TPT1 inh)
C=CCNC(=O)c1cccc2c1C(=O)c1ccc(N3CCOCC3)cc1S2(=O)=O	SENP1 inh 80.1, Rpn11 inh 49.2 (no result: TPT1 inh) | Rpn11 inh conf inactive | MMP-2 inh inactive | Thrombin inh inactive | SENP1 inh conf 61.0 | SENP1 kinetic 44.7
CCOC(=O)C1CCCN(C2=NC(=O)/C(=C/c3ccc(O)c(OC)c3)S2)C1 (centres undefined)	SENP1 inh 69, Rpn11 inh 76 | Rpn11 inh conf 43 | MMP-2 inh inactive | Thrombin inh inactive | SENP1 inh conf 110 | SENP1 kinetic 66
O=C(NC(=S)Nc1ccc(Cl)cc1)c1ccccc1	none
N#Cc1c(C(F)(F)F)cc(-c2ccc(Cl)c(Cl)c2)nc1SCCN1CCOCC1	SENP1 inh 37.7, Rpn11 inh 52.1 | Rpn11 inh conf inactive | MMP-2 inh inactive | Thrombin inh inactive | SENP1 inh conf inactive | SENP1 kinetic inactive
COc1ccc(CNC(=O)C(c2ccc(C)o2)N(Cc2cccs2)C(=O)Cc2cccs2)cc1 (centres undefined)	none
Oc1[nH]c2ccccc2c1N=Nc1ccc(F)cc1	none (not shown: Rpn11 inh)
CN1CCN(S(=O)(=O)c2ccc3c(c2)oc(=O)n3C)CC1	SENP1 inh 33.1, Rpn11 inh 60.6 | Rpn11 inh conf inactive | MMP-2 inh inactive | Thrombin inh inactive | SENP1 inh conf inactive | SENP1 kinetic inactive
Cc1cc[n+](-c2[nH]c(=O)sc2/C=N/NC([S-])=Nc2ccccc2)cc1C	none
COc1cc(/C=C2/SC(=S)N(CC(=O)O)C2=O)ccc1OC(=O)c1ccco1	SENP1 inh 31.9, Rpn11 inh 45.0 | Rpn11 inh conf inactive | MMP-2 inh inactive | Thrombin inh inactive | SENP1 inh conf 83.7 | SENP1 kinetic 64.7
Cc1nc(-c2cccc(NC(=O)c3ccco3)c2)cs1	none (no result: TPT1 inh)
Nc1ccc2c(c1)C(=NO)c1cc([N+](=O)[O-])ccc1-2	SENP1 inh 83, Rpn11 inh 44, HNF4A DNA FP 52 (no result: TPT1 inh) | Rpn11 inh conf inactive | MMP-2 inh inactive | Thrombin inh inactive | SENP1 inh conf 86 | SENP1 kinetic 47
N#Cc1c(NC(=S)NC(=O)c2ccccc2)sc2c1CCCC2	none
O=C(NC(=S)Nc1ccccc1O)c1cncc(Br)c1	SENP1 inh 30, Rpn11 inh 48 | Rpn11 inh conf inactive | MMP-2 inh inactive | Thrombin inh inactive | SENP1 inh conf inactive | SENP1 kinetic inactive
Cc1ccc(-c2nc(NC(=O)CSc3nnc4scc(-c5ccccc5)n34)ns2)cc1	CSN deneddyl inh 37, Rpn11 inh 60 | Rpn11 inh conf inactive | MMP-2 inh inactive | Thrombin inh inactive
Cc1oc(-c2cccs2)nc1CN1CCC(CO)(CCOc2ccccc2)CC1	none
Nc1cc2nc[nH]c2cc1N	Rpn11 inh 45 (no result: TPT1 inh) | Rpn11 inh conf inactive | MMP-2 inh inactive | Thrombin inh inactive
Cn1c(=O)n(C)c2cc3[nH]cnc3cc21	none
CCOC(=O)c1c(NC(=O)c2cc(-c3ccc(O)cc3)on2)sc(C(C)=O)c1C	SENP1 inh 31, Rpn11 inh 171, HNF4A DNA FP 154 | Rpn11 inh conf inactive | MMP-2 inh inactive | Thrombin inh inactive | SENP1 inh conf inactive | SENP1 kinetic inactive
CCOC(=O)c1nn(-c2ccc(OCC)cc2)c2nc(-c3ccco3)c(C#N)c(=O)n12	none
COC(=O)[C@@]12C[C@@H](CC(=O)NCCCCc3ccccc3)C(=O)N(Cc3cccc4ccccc34)C1=CCC(C)(C)C2	none (no result: Rpn11 inh, TPT1 inh)
Cn1c(=O)oc2cc(S(=O)(=O)N3CCN(c4ccc(F)cc4)CC3)ccc21	SENP1 inh 36.6, Rpn11 inh 44.0 | Rpn11 inh conf inactive | MMP-2 inh inactive | Thrombin inh inactive | SENP1 inh conf inactive | SENP1 kinetic inactive
CCc1cccc(C)c1NC(=O)c1cc(=O)[nH]c2ccc(S(=O)(=O)N3CCOCC3)cc12	none (no result: TPT1 inh)
Cc1ccc(S(=O)(=O)N2CC3(O)CN(C(=O)OC(C)C)N(C(=O)OC(C)C)CC3(OC(=O)NCc3ccco3)C2)cc1 (centres undefined)	none (no result: TPT1 inh)
C=CCOc1ccc(/C=C2\SC(N)=NC2=O)cc1OC	none

Compound activity: PubChem BioAssay, several laboratories
